pIC50: −log10 of the molar value. Activity calls are given as the source filed them. The rule behind the calls is not given here.
How the values were obtained:
LNCaP = test: Cytotoxicity against human LNCAP cells after 72 hrs by MTT assay; assay type: functional, cell-based
[1] = molecular target: T1, Androgen receptor (Homo sapiens) (UniProt P10275); test: Antiandrogenic activity in human PC3 cells expressing wild-type androgen receptor assessed as inhibition of DHT-induced ARE-dependent transactivation at 1 uM after 24 hrs by luciferase reporter gene assay; assay type: cell-based; details: PC-3
T1 sequence (whole entry): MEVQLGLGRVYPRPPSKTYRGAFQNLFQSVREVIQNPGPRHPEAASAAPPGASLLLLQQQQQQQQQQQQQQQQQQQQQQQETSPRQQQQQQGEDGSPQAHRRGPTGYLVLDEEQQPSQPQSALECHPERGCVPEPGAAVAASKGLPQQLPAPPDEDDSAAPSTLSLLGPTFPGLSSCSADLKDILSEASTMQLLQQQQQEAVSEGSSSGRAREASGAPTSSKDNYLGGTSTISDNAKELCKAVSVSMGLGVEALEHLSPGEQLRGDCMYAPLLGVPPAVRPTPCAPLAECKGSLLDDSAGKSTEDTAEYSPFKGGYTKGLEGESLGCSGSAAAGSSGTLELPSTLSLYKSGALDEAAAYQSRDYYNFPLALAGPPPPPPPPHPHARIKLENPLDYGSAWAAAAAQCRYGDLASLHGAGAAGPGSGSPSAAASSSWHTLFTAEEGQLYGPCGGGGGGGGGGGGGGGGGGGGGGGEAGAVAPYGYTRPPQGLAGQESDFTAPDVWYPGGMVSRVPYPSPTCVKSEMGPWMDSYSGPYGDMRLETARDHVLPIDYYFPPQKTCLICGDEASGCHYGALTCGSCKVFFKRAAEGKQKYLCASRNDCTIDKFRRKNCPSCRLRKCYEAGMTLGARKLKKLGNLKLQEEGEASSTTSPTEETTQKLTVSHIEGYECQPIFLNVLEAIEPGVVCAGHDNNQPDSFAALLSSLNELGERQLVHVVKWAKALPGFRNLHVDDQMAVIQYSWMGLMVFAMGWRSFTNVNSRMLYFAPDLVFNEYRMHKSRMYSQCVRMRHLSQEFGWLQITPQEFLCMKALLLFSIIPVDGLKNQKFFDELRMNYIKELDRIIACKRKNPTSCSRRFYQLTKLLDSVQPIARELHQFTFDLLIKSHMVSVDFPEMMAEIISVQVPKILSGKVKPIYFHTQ
In short: (§1)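 PC-3 cells, which lack endogenous AR, transiently transfected with plasmids expressing human AR (WT, T877A, W741C or H874Y) plus an ARE-driven MMTV-luc reporter. Cells were treated with or without 0.1 nM DHT. Firefly luciferase was standardized to a Renilla control and normalized to the 0.1 nM DHT signal. Mean ± sd.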

PC-3 [2] = test: Cytotoxicity against human PC3 cells after 72 hrs by MTT assay; assay type: functional, cell-based; details: Homo sapiens, PC-3, 72 h; read-out: IC50
[3] = molecular target: T2, Androgen receptor (Rattus norvegicus) (UniProt P15207); test: Binding affinity to rat androgen receptor ligand binding domain by competitive fluorescence polarization assay
T2 sequence (whole entry): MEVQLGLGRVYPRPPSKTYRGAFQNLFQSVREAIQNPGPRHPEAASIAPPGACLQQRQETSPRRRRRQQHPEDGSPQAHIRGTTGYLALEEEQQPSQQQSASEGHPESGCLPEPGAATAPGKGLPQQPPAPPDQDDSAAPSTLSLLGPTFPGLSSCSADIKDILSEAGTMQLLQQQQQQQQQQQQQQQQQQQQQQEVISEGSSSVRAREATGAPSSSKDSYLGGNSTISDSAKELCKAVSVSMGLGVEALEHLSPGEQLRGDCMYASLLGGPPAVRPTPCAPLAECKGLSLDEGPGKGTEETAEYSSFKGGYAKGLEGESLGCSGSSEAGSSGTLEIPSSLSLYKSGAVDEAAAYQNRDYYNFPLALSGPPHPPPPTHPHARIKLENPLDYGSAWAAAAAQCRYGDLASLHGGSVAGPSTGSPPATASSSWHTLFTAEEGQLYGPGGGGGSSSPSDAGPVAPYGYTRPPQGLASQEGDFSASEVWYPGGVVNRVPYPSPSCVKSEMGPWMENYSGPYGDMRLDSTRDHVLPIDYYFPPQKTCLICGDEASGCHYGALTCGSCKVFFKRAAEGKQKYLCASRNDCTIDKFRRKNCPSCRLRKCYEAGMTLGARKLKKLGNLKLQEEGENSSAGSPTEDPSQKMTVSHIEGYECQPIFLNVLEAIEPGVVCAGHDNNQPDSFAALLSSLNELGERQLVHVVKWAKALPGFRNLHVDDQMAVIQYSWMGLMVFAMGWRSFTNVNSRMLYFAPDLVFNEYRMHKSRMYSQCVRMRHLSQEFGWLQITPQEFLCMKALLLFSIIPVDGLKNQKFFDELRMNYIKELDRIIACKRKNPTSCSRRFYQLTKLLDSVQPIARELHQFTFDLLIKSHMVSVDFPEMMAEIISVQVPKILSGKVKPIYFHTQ
In short: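 Competitive fluorescence polarization with the PolarScreen AR competitor kit, measuring displacement of a fluorescent tracer from the AR-LBD. Polarization was normalized to DMSO vehicle, which sets the maximum. Tracer without receptor sets the minimum, and DHT served as positive control. Average ± sd of experiments in triplicate.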

PC-3 [4] = test: Antiandrogenic activity in human PC3 cells expressing androgen receptor T877A mutant assessed as inhibition of DHT-induced ARE-dependent transactivation at 1 uM after 24 hrs by luciferase reporter gene assay; assay type: cell-based; in short: as §1
[5] = molecular target: T1, Androgen receptor (Homo sapiens); test: Activity in human PC3 cells expressing wild-type androgen receptor assessed as ARE-dependent transactivation at 1 uM after 24 hrs by luciferase reporter gene assay in absence of DHT; assay type: cell-based; details: PC-3; in short: as §1

For `COc1cc(/C=C(\C(=O)/C=C/C2=C(C)CCCC2(C)C)C(=O)/C=C/c2ccc(O)c(OC)c2)ccc1O`, the pIC50 (LNCaP) was 5.89, the Activity [1] was “Active” and the pIC50 (PC-3 [2]) was 5.38. The Activity [3] was “Dose-dependent effect”, the Activity (PC-3 [4]) was “Active” and the Activity [5] was “inactive”.

— ChEMBL document CHEMBL1153534, “Design and synthesis of androgen receptor antagonists with bulky side chains for overcoming antiandrogen resistance” (J Med Chem, 2009)
